We go through 1 compound from ChEMBL document CHEMBL1139738, “Pyridine-3-propanoic acids: Discovery of dual PPARalpha/gamma agonists as antidiabetic agents” (Bioorg Med Chem Lett, 2006).

In data set [1] the target is T1, Peroxisome proliferator-activated receptor alpha (Homo sapiens, UniProt Q07869).
T1 sequence (Q07869 whole entry): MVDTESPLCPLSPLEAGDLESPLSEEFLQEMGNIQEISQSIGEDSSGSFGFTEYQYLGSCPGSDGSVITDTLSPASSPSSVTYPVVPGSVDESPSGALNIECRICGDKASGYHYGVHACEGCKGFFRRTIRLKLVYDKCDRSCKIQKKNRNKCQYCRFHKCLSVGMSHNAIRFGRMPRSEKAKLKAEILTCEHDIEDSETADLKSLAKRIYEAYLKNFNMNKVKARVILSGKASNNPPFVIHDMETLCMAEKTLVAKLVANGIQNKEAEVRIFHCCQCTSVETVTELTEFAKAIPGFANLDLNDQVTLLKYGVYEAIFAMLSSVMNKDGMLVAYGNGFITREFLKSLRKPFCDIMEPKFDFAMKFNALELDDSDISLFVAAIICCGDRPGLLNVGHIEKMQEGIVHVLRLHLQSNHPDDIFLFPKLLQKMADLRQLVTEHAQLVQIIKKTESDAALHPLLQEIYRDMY
Kind of data set: Displacement of radiolabeled GW-2331 from human PPAR alpha by SPA binding assay.

In data set [2] the target is T1, Peroxisome proliferator-activated receptor alpha. Kind of data set: Agonist activity at human PPAR alpha in a HepG2 cells by PPAR-GAL4 transactivation assay. The format is functional, cell-based.
Data set [3] has as its target T2, Peroxisome proliferator-activated receptor alpha (Homo sapiens) (UniProt Q07869).
T2 sequence (whole entry): T1 sequence (Q07869 whole entry)
Kind of data set: Agonist activity at human PPAR alpha in a HepG2 cells by PPAR-GAL4 transactivation assay relative to GW-2331. The format is functional, cell-based.

Data set [4] is described as follows: Oral bioavailability in Sprague-Dawley rat. The data set is classed as ADME, organism-based. Particulars: in vivo. In a few lines: (§1)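 Pharmacokinetics in male Sprague–Dawley rats given iv and oral doses. Outputs are iv clearance (mL/min/kg), oral half-life, dose-normalized oral AUC (h μg/mL) and oral bioavailability (%).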
Data set [5] in a line: Clearance in iv dosed Sprague-Dawley rat. The format is ADME, organism-based. Particulars: in vivo. In a few lines:
as §1

Data set [6] can be described thus: Half life in orally dosed Sprague-Dawley rat. The format is ADME, organism-based. Particulars: in vivo, po. In a few lines:
as §1

Data set [7] has as its system Mus musculus. The experiment in a line: Reduction of plasma glucose in orally dosed db/db mouse at 1 mg/kg after 8 days relative to control. Particulars: route oral. Also noted: scale not given: the % may be the effect or the level left. The data set is classed as functional. Put shortly: (§2)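 Male db/db mice, 7 weeks old, with lean controls, given vehicle or compound by oral gavage once daily for 8 days. Plasma glucose, triglycerides, hematocrit and body weight measured before dosing on day −1 and 2 h post-dose on day 8. Percent change is expressed versus vehicle control, with significance at p < 0.05.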

In data set [8] the test system is Mus musculus. The experiment in a line: Reduction of plasma glucose in orally dosed db/db mouse at 10 mg/kg after 8 days relative to control. Also noted: scale not given: the % may be the effect or the level left. Particulars: route oral. The format is functional. Put shortly: as §2
Data set [9] has as its system Mus musculus. The experiment in a line: Reduction of plasma triglycerides in orally dosed db/db mouse at 1 mg/kg after 8 days relative to control. The format is functional. Set-up: scale not given: the % may be the effect or the level left. Particulars: route oral. In a few lines: as §2
Data set [10] has as its system Mus musculus. Kind of data set: Reduction of plasma triglycerides in orally dosed db/db mouse at 10 mg/kg after 8 days relative to control. Set-up: scale not given: the % may be the effect or the level left. Particulars: route oral. The data set is classed as functional. In a few lines: as §2
Data set [11] has as its system Mus musculus. The experiment in a line: Reduction of hematocrit in orally dosed db/db mouse at 1 mg/kg after 8 days relative to control. The data set is classed as functional. Particulars: route oral. Set-up: scale not given: the % may be the effect or the level left. Put shortly:
as §2

The test system of data set [12] is Mus musculus. Kind of data set: Reduction of hematocrit in orally dosed db/db mouse at 10 mg/kg after 8 days relative to control. The format is functional. Particulars: route oral. Also noted: scale not given: the % may be the effect or the level left. In a few lines: as §2
The test system of data set [13] is Mus musculus. Kind of data set: Increase in body weight in orally dosed db/db mouse at 1 mg/kg after 8 days relative to control. The data set is classed as functional. Particulars: route oral. Put shortly: as §2
Data set [14] deals with Mus musculus. Kind of data set: Increase in body weight in orally dosed db/db mouse at 10 mg/kg in a 8 day study. The data set is classed as functional. Particulars: route oral. Put shortly: as §2

As to `CO[C@@](C)(Cc1ccc(OCCc2nc(-c3ccccc3)oc2C)nc1)C(=O)O`, in data set [1], the Ki is 0.57 µM. Moreover, the EC50 in data set [2] amounted to 0.111 µM. Further, in data set [3], the %max is 99%. This compound returned a bioavailability in [4] of 87%. For the same compound, the clearance in [5] was 0.132 L/h/kg. This compound showed a half-life in data set [6] of 9.7 h. In addition, the Activity was determined as 88% in the data set on Mus musculus [7]; 106% in the data set with Mus musculus [8]; 177% in the data set on Mus musculus [9]; 205% in the data set with Mus musculus [10]; 3.8% with Mus musculus [11]; 7.2% with Mus musculus [12]. In addition, the Activity with Mus musculus [13] came out at 13.2%; in the data set on Mus musculus [14], 16.8%.
